We go through 17 compounds from ChEMBL document CHEMBL1156880, “Isosorbide-based cholinesterase inhibitors; replacement of 5-ester groups leading to increased stability” (Bioorg Med Chem, 2010).

Activity calls are given as the source filed them. The rule behind the calls is not given here.

The target of experiment [1] is T1, Cholinesterase (Homo sapiens, UniProt P06276). Briefly: Inhibition of human plasma BuChE at 100 uM preincubated for 30 mins before substrate addition by Ellman's assay. It counts as cell-free. The method, boiled down: (§1)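 Ellman assay, phosphate buffer pH 8.0. Human plasma from heparinised venous blood, centrifuged and diluted 1 mL to 20 mL in buffer, with DTNB. Inhibitor, in acetonitrile/water 1:1 as vehicle, preincubated 30 min before butyrylthiocholine is added (final 0.5 mM); 412 nm read over 5 min. Screened at 100 μM; IC50 determined only where inhibition exceeded 90%. Controls without enzyme; n = 6.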

Experiment [2] concerns the target Acetylcholinesterase (Electrophorus electricus) (UniProt O42275). Briefly: Inhibition of electric eel AChE at 100 uM preincubated for 30 mins before substrate addition by Ellman's assay. The method, boiled down:
(§2)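 Ellman assay, phosphate buffer pH 8.0. Inhibitor, in acetonitrile/water 1:1 as vehicle, preincubated with enzyme 30 min before acetylthiocholine is added (final 0.5 mM); 412 nm read over 5 min. Screened at 100 μM; IC50 found by serial lower concentrations only where inhibition exceeded 90%. Controls without enzyme account for spontaneous hydrolysis; n = 6.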

The target in experiment [3] is T1, Cholinesterase. Briefly: Inhibition of human plasma BuChE preincubated for 30 mins before substrate addition by Ellman's assay. The method, boiled down: as §1
A short description of experiment [4]: Selectivity for human plasma BuChE over electric eel AChE. The experiment is classed as cell-free. A digest of the protocol:
(§3)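 Ratio of the 30 min BuChE and AChE IC50 values from the Ellman assays, using 100 μM in place of any IC50 that was not determined.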

The next experiment concerns the target Acetylcholinesterase (Electrophorus electricus, UniProt O42275). Description: Inhibition of electric eel AChE preincubated for 30 mins before substrate addition by Ellman's assay. The method, boiled down: as §2
The nature of experiment [5]: Selectivity for electric eel AChE over human plasma BuChE. It counts as cell-free. The method, boiled down:
as §3

The subject of another experiment is Mus musculus. Briefly: Inhibition of BuChE in CD1 mouse plasma at 1 mg/kg, ip administered as single dose measured after 72 hrs. The experiment is classed as functional, organism-based. Details: dose 1 mg/kg. A digest of the protocol: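 Male CD-1 mice (35–40 g) given one ip injection, 0.1 mL per 10 g body weight, into the left lower abdominal quadrant; n = 9 split into three subgroups of 3 for serial sampling. Submandibular blood (about 50 μL) collected into lithium heparin and kept on ice; terminal sampling by cardiac puncture under ketamine/xylazine. Plasma spun 10 min at 4 °C, then BuChE activity read ex vivo by Ellman assay.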

Chain of Acetylcholinesterase (Electrophorus electricus) (O42275 24-633 limits assumed): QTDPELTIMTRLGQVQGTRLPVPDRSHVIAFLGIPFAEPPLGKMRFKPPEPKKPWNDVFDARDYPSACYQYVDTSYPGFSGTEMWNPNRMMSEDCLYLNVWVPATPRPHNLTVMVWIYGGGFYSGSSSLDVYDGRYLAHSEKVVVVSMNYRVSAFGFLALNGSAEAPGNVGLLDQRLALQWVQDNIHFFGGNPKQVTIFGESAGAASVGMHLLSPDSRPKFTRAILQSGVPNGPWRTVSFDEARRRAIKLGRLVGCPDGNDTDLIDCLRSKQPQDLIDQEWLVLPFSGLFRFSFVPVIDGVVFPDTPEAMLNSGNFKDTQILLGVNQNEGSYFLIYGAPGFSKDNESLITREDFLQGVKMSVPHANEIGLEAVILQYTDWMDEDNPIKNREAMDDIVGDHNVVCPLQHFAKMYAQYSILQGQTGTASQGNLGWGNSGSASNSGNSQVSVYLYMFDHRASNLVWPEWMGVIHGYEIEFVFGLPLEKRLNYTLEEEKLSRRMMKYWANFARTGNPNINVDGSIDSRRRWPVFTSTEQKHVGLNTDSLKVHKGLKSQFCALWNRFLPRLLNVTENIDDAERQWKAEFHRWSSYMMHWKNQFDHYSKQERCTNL
T1 sequence (P06276 whole entry): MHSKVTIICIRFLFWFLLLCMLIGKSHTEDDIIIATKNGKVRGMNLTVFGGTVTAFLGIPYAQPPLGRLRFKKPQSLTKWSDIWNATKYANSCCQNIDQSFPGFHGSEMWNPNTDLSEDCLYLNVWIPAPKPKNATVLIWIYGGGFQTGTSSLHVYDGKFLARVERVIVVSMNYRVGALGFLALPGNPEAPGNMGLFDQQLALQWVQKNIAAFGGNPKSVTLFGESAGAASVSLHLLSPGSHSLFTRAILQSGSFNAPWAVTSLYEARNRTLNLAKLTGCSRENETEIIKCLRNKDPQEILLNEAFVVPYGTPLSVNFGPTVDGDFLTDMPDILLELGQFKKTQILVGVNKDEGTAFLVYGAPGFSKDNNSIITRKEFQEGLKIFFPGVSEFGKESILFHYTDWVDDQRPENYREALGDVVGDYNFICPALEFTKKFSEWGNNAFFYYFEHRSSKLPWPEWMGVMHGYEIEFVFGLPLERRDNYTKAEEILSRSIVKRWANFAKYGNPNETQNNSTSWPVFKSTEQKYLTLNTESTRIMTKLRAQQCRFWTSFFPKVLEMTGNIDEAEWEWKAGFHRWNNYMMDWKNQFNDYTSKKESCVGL
Chain of Acetylcholinesterase (O42275 whole entry): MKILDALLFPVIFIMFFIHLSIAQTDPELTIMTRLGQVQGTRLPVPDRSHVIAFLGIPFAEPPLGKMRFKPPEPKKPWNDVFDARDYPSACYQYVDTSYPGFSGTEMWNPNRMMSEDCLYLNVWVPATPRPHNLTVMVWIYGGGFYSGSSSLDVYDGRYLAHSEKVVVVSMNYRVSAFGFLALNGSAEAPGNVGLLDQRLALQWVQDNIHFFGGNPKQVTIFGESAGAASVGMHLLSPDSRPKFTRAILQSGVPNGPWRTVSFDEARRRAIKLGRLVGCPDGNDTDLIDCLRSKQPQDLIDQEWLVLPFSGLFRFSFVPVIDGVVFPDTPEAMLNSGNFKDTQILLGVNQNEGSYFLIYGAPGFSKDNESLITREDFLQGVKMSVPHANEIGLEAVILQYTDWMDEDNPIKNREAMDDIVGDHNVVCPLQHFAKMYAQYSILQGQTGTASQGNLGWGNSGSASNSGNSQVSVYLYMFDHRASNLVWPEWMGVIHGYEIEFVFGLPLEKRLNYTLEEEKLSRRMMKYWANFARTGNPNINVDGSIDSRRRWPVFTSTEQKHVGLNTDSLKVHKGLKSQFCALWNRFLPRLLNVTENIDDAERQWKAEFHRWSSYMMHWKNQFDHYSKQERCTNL

As to `CN1C(=O)CO[C@@H]2[C@@H](OC(=O)NCc3ccccc3)CO[C@@H]21`, the inhibition against Cholinesterase [1] came to 63%; in experiment [2], 6.5%.
As for `CCCCNC(=O)O[C@H]1CO[C@H]2[C@@H]1OC[C@H]2OC(=O)NCCCC`, the IC50 against Cholinesterase [3] was found to be 1.22 µM. In experiment [4], the Selectivity ratio stood at 81. The compound further returned an inhibition in experiment [2] of 13%.
For the compound `O=C1CO[C@H]2[C@H](OC[C@@H]2OC(=O)NCc2ccccc2)O1` (relative stereo), the inhibition against Cholinesterase [1] is 56%; in experiment [2], 10%.
In the case of `O=C(NCc1ccccc1)O[C@H]1CO[C@H]2[C@@H]1OC[C@H]2NC(=O)c1ccccc1`, the inhibition against Cholinesterase [1] was determined as 88%; in experiment [2] it was 46%.
Regarding `O=C(NCc1ccccc1)O[C@H]1CO[C@@H]2/C(=N/OC(=O)c3ccccc3)CO[C@H]12`, the inhibition against Cholinesterase [1] turned out to be 64.8%; in experiment [2] it was 9%.
As for `CCCNC(=O)O[C@H]1CO[C@H]2[C@@H]1OC[C@H]2OC(=O)NCCC`, 10.4 µM corresponded to half-maximal inhibition on Cholinesterase [3] (IC50). The Selectivity ratio in experiment [4] was 9.6. The compound also registered an inhibition in experiment [2] of 28%.
In turn, `O=C(Nc1ccc(Cl)cc1)O[C@H]1CO[C@H]2[C@@H]1OC[C@H]2OC(=O)Nc1ccc(Cl)cc1` returned an inhibition at Cholinesterase [1] of 7.96%.
`CCNC(=O)O[C@H]1CO[C@H]2[C@@H]1OC[C@H]2OC(=O)NCC` registered an inhibition on Cholinesterase [1] of 55.1%. Besides, the midpoint of inhibition against Acetylcholinesterase, the IC50, lay at 6.5 µM. Moreover, in experiment [5], the Selectivity ratio amounted to 15.4.
For the compound `O=C(NCc1ccccc1)O[C@H]1CO[C@H]2[C@@H]1OC[C@H]2OC(=O)NCc1ccccc1`, the midpoint of inhibition against Cholinesterase [3], the IC50, lay at 0.4 µM. Further, in experiment [4], the Selectivity ratio stood at 250. Also, the inhibition in experiment [2] came to 77%.
In the case of `O=C(NCc1ccccc1)O[C@H]1CO[C@@H]2C(=O)CO[C@H]12`, the inhibition against Cholinesterase [1] was determined as 46%; in experiment [2] it was 10%.
Turning to `CCOC(=O)/C=C1\CO[C@@H]2[C@@H](OC(=O)NCc3ccccc3)CO[C@H]12`, inhibition against Cholinesterase [3] was half-maximal at 4.8 µM (IC50). Besides, the Selectivity ratio in experiment [4] was found to be 21. Further, the inhibition in experiment [2] was 4.9%.
Take `O=C(Nc1ccccc1)O[C@H]1CO[C@H]2[C@@H]1OC[C@H]2OC(=O)Nc1ccccc1`: the inhibition turned out to be 20.6% on Cholinesterase [1] and 77% in experiment [2].
In the case of `[N-]=[N+]=N[C@@H]1CO[C@H]2[C@@H]1OC[C@@H]2OC(=O)NCc1ccccc1`, the inhibition is 50.4% at Cholinesterase [1] and 5% in experiment [2].
The compound `O=C(Nc1ccc([N+](=O)[O-])cc1)O[C@H]1CO[C@H]2[C@@H]1OC[C@H]2OC(=O)Nc1ccc([N+](=O)[O-])cc1` yielded an inhibition at Cholinesterase [1] of 17.4%. In addition, the 50% inhibitory concentration (IC50) against Acetylcholinesterase was found to be 5.4 µM. Further, the Selectivity ratio in experiment [5] turned out to be 18.5.
Turning to `O=C(NCc1ccccc1)O[C@H]1CO[C@H]2[C@@H]1OC[C@H]2OCc1ccccc1`, the inhibition entry in the experiment with Mus musculus is “Active”. Besides, the IC50 at Cholinesterase [3] came out at 0.052 µM. For the same compound, the Selectivity ratio in experiment [4] amounted to 1920. Besides, the inhibition in experiment [2] was 55%.
In the case of `O=C(NCc1ccccc1)O[C@H]1CO[C@@H]2C=CO[C@H]12`, inhibition against Cholinesterase [3] was half-maximal at 10.2 µM (IC50). In addition, the Selectivity ratio in experiment [4] was determined as 9.7. For the same compound, the inhibition in experiment [2] came out at 9.8%.
Regarding `O=C(NCc1ccccc1)O[C@H]1CO[C@@H]2/C(=N/O)CO[C@H]12`, the inhibition against Cholinesterase [1] was determined as 40%; in experiment [2] it was 83%.
